Measured values reported in ChEMBL document CHEMBL2057092, “The SAR analysis of TRPV1 agonists with the α-methylated B-region” (Bioorg Med Chem Lett, 2012).

Legend:
[1] = target: Transient receptor potential cation channel subfamily V member 1 (Rattus norvegicus) (UniProt O35433); assay: Antagonist activity at rat TRPV1 expressed in CHO cells assessed as inhibition of calcium uptake at 30 uM; assay type: functional, cell-based
[2] = target: T1, Transient receptor potential cation channel subfamily V member 1 (Rattus norvegicus, UniProt O35433); assay: Displacement of [3H]RTX from rat TRPV1 expressed in CHO cells; assay type: cell-based
T1 sequence (O35433 whole entry): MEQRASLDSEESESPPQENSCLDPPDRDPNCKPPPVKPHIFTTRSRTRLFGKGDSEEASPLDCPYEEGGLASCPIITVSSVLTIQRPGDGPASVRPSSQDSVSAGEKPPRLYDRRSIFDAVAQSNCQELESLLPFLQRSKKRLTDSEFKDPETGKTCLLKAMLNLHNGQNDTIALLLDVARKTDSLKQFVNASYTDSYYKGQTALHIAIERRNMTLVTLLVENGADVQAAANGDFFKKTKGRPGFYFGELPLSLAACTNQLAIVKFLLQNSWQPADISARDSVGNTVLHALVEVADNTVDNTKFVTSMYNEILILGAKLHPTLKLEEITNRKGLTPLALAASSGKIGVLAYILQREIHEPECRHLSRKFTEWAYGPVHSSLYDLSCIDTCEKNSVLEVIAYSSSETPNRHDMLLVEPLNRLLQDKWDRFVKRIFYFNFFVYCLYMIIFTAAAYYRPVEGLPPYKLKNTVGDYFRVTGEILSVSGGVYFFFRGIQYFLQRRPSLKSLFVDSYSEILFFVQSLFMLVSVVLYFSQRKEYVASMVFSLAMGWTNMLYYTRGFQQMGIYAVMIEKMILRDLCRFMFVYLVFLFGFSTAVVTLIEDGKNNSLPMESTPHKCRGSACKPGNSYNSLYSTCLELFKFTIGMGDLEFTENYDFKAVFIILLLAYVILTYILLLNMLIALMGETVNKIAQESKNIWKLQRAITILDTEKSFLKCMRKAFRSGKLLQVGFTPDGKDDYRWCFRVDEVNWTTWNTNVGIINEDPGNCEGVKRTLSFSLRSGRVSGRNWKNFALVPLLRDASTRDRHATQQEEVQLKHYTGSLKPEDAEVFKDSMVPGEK

[3] = target: T1, Transient receptor potential cation channel subfamily V member 1; assay: Agonist activity at rat TRPV1 expressed in CHO cells assessed as calcium uptake; assay type: functional, cell-based
Procedure, shortened: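 Functional agonism was read as 45Ca2+ uptake in CHO cells heterologously expressing rat TRPV1.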

[4] = target: Transient receptor potential cation channel subfamily V member 1 (Rattus norvegicus) (UniProt O35433); assay: Agonist activity at rat TRPV1 expressed in CHO cells assessed as calcium uptake at 300 nM relative to capsaicin; assay type: functional, cell-based

Sequence of Transient receptor potential cation channel subfamily V member 1 (Rattus norvegicus) (O35433 whole entry): as above

| Structure (SMILES) | inhibition [1] [%] | Ki [2] [nM] | EC50 [3] [nM] | Activity [4] [%] |
| --- | --- | --- | --- | --- |
| COc1cc(C(C)C(=O)NCc2ccc(C(C)(C)C)cc2)ccc1OCCN (stereo unspecified) | 16 | 504 | 238 |  |
| COc1cc(CC(=O)NCc2ccc(C(C)(C)C)cc2)ccc1OCCN | 12 | 1230 | 358 |  |
| CCCCCCCCNC(=O)C(C)c1ccc(O)c(OC)c1 (stereo unspecified) |  | 744 | 130 |  |
| COc1cc(C(C)C(=O)NCc2ccc(C(C)(C)C)cc2)ccc1O (stereo unspecified) | 15 | 308 | 24 |  |
| COc1cc(CC(=O)NCCCc2ccc(C)c(C)c2)ccc1OCCN [DAVASAICIN] |  | 930 | 589 |  |
| CCCCCCCCNC(=O)Cc1ccc(O)c(OC)c1 |  | 848 | 77 |  |
| CCCCCCCCCC(=O)NC(C)c1ccc(O)c(OC)c1 (stereo unspecified) | 28 | 3300 | 1250 |  |
| COc1cc(C(C)C(=O)NCCCc2ccc(C)c(C)c2)ccc1OCCN (stereo unspecified) |  | 518 | 404 |  |
| COc1cc(CC(=O)NCCCc2ccc(C)c(C)c2)ccc1O |  | 354 | 41 |  |
| COc1cc(CNC(=S)NCc2ccc(C(C)(C)C)cc2)ccc1O |  |  | 2.6 |  |
| CCCCCCCCCNC(=O)Cc1ccc(O)c(OC)c1 |  | 240 | 61 |  |
| CCCCCCCCC(=O)NC(C)c1ccc(O)c(OC)c1 (stereo unspecified) | 44 | 4280 | 1580 | 72 |
| CCCCCCCC/C=C\CCCCCCCC(=O)NCc1ccc(O)c(OC)c1 [OLVANIL] |  | 142 | 202 |  |
| COc1cc(C(C)NC(=S)NCc2ccc(C(C)(C)C)cc2)ccc1OCCN (stereo unspecified) |  | 1430 | 5800 |  |
| COc1cc(C(C)NC(=S)NCc2ccc(C(C)(C)C)cc2)ccc1O (stereo unspecified) | 35 | 194 | 380 | 70 |
| CCCCCCCC/C=C/CCCCCCCC(=O)NC(C)c1ccc(O)c(OC)c1 (stereo unspecified) |  | 226 | 678 |  |
| CC(C)(C)c1ccc(CNC(=O)Cc2ccc(O)c(Cl)c2)cc1 |  | 132 | 206 |  |
| CCCCCCCCCC(=O)NCc1ccc(O)c(OC)c1 |  | 864 | 83 |  |
| CCCCCCCCCNC(=O)C(C)c1ccc(O)c(OC)c1 (stereo unspecified) |  | 159 | 26.3 |  |
| CCCCCCCCC(=O)NCc1ccc(O)c(OC)c1 [NONIVAMIDE] |  | 1220 | 223 |  |
| COc1cc(C(C)C(=O)NCCCc2ccc(C)c(C)c2)ccc1O (stereo unspecified) |  | 177 | 21.3 |  |
| CC(C)(C)c1ccc(CNC(=O)Cc2ccc(OCCN)c(Cl)c2)cc1 | 56 | 2470 |  | 36 |
| CC(C(=O)NCc1ccc(C(C)(C)C)cc1)c1ccc(OCCN)c(Cl)c1 (stereo unspecified) | 38 | 380 |  | 75 |
| CC(C)(C)c1ccc(CNC(=O)Cc2ccc(O)c(F)c2)cc1 | 30 | 808 | 911 |  |
| CC(C(=O)NCc1ccc(C(C)(C)C)cc1)c1ccc(O)c(Cl)c1 (stereo unspecified) | 9 | 33.1 |  | 77 |
| CC(C(=O)NCc1ccc(C(C)(C)C)cc1)c1ccc(O)c(F)c1 (stereo unspecified) | 20 | 178 | 221 |  |
| CC(C(=O)NCc1ccc(C(C)(C)C)cc1)c1ccc(OCCN)c(F)c1 (stereo unspecified) |  | 2160 |  | 91 |
| CC(C)(C)c1ccc(CNC(=O)Cc2ccc(OCCN)c(F)c2)cc1 | 18 | 10100 |  | 63 |
| COc1cc(C/N=C(\S)NCc2ccc(C(C)(C)C)cc2)ccc1OCCN |  | 84 | 132 |  |
